The source of these data is ChEMBL document CHEMBL4251703, “Linker Variation and Structure-Activity Relationship Analyses of Carboxylic Acid-based Small Molecule STAT3 Inhibitors” (ACS Med Chem Lett, 2018).

Active and inactive are the calls of the source. No cut-off for these calls is given here.

Chain of Signal transducer and activator of transcription 3 (P42227 whole entry): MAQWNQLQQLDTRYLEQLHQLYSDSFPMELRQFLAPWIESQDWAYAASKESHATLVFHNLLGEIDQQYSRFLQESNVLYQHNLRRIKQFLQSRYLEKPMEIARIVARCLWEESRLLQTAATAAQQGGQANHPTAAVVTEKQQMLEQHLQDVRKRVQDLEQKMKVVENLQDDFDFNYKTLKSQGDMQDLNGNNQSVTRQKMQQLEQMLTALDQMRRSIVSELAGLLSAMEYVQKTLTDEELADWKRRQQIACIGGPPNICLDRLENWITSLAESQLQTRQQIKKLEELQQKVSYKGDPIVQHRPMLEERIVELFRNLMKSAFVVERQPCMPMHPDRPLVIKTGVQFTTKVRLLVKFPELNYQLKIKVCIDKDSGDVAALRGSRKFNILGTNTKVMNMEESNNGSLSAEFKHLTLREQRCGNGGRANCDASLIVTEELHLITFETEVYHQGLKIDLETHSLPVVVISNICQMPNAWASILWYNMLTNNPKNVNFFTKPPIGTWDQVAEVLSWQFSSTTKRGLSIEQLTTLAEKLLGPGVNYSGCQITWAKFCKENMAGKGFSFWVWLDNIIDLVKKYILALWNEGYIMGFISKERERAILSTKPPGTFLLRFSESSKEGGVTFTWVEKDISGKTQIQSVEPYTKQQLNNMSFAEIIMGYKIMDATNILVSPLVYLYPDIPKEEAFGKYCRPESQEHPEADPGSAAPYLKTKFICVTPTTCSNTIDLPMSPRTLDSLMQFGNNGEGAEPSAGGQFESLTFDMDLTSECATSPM

For the first test, the target named is Signal transducer and activator of transcription 3 (Mus musculus) (UniProt P42227). The experiment in a line: (§1) Inhibition of STAT3 DNA binding activity in mouse NIH/3T3 nuclear extract preincubated for 30 mins followed by [32P]hSIE addition measured after 30 mins by electrophoretic mobility shift assay. The method, boiled down: (§2)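 STAT3 DNA-binding was measured by EMSA using nuclear extracts of equal total protein from v-Src-transformed fibroblasts containing activated STAT3. Extracts were preincubated for 30 min with 0–100 μM compound, then incubated with radiolabeled hSIE probe.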
Chain of Signal transducer and activator of transcription 3 (Mus musculus) (P42227 whole entry): as above
On the technique in general: A gel shift assay detects complexes by their altered migration in electrophoresis.
For the molecule `C[C@H](O)[C@H](C(=O)N(Cc1ccc(C2CCCCC2)cc1)c1ccc(C(=O)O)c(O)c1)N(C)S(=O)(=O)c1c(F)c(F)c(F)c(F)c1F`, the inhibition result was “Active”.

As to `C[C@H](C(=O)N(Cc1ccc(C2CCCCC2)cc1)c1ccc(C(=O)O)c(F)c1)N(C)S(=O)(=O)c1c(F)c(F)c(F)c(F)c1F`, the inhibition entry was “inactive”.

Take `CN([C@@H](CO)C(=O)N(Cc1ccc(C2CCCCC2)cc1)c1ccc(C(=O)O)c(O)c1)S(=O)(=O)c1c(F)c(F)c(F)c(F)c1F`: the inhibition result was “inactive”.

On to `C[C@H](C(=O)N(Cc1ccc(C2CCCCC2)cc1)c1ccc2cn[nH]c2c1)N(C)S(=O)(=O)c1c(F)c(F)c(F)c(F)c1F`, for which the inhibition result is “inactive”.

On to `O=C(O)c1ccc(N(Cc2ccc(C3CCCCC3)cc2)C(=O)[C@H]2CCCN2C(=O)c2c(F)c(F)c(F)c(F)c2F)cc1O`, for which the inhibition entry was “inactive”.

As for `O=C(O)c1ccc(N(Cc2ccc(C3CCCCC3)cc2)C(=O)[C@H]2CCCN2Cc2c(F)c(F)c(F)c(F)c2F)cc1O`, the inhibition result was “inactive”.

As to `CN([C@H](CCO)C(=O)N(Cc1ccc(C2CCCCC2)cc1)c1ccc(C(=O)O)c(O)c1)S(=O)(=O)c1c(F)c(F)c(F)c(F)c1F`, the inhibition entry was “Active”.

Regarding `CN([C@H](CC(=O)O)C(=O)N(Cc1ccc(C2CCCCC2)cc1)c1ccc(C(=O)O)c(O)c1)S(=O)(=O)c1c(F)c(F)c(F)c(F)c1F`, the inhibition entry was “Active”.

Regarding `CN([C@@H](CCO)C(=O)N(Cc1ccc(C2CCCCC2)cc1)c1ccc(C(=O)O)c(O)c1)S(=O)(=O)c1c(F)c(F)c(F)c(F)c1F`, the inhibition entry was “inactive”.

In the case of `CN(CC(=O)N(Cc1ccc(N2CCCCC2)cc1)c1ccc(C(=O)O)cc1)S(=O)(=O)c1c(F)c(F)c(F)c(F)c1F`, the inhibition result is “inactive”.

On to `CN(CC(=O)N(Cc1ccc(C2CCNCC2)cc1)c1ccc(C(=O)O)c(O)c1)S(=O)(=O)c1c(F)c(F)c(F)c(F)c1F`, for which the inhibition result was “inactive”.

With `Cc1cc(C(=O)O)cc(C)c1N(Cc1ccc(C2CCCCC2)cc1)C(=O)CN(C)S(=O)(=O)c1c(F)c(F)c(F)c(F)c1F`, the inhibition entry was “inactive”.

With `CN(CC(=O)N(Cc1ccc(C2CCC(F)(F)CC2)cc1)c1ccc(C(=O)O)c(O)c1)S(=O)(=O)c1c(F)c(F)c(F)c(F)c1F`, the inhibition entry was “inactive”.

Take `O=C(O)c1ccc(N(Cc2ccc(C3CCCCC3)cc2)C(=O)[C@H]2CCCN2S(=O)(=O)c2cc(F)cc(F)c2F)cc1O`: the inhibition result was “inactive”.

In the case of `CN([C@H](CN)C(=O)N(Cc1ccc(C2CCCCC2)cc1)c1ccc(C(=O)O)c(O)c1)S(=O)(=O)c1c(F)c(F)c(F)c(F)c1F`, the inhibition result was “Active”.

With `CN(CC(=O)N(Cc1ccc(C2CCCCC2)cc1)c1ncc(C(=O)O)o1)S(=O)(=O)c1c(F)c(F)c(F)c(F)c1F`, the inhibition result was “inactive”.

`CN(CC(=O)N(Cc1ccc(C2CCCCC2)cc1)c1ccc(C(=O)O)c(O)c1)Cc1c(F)c(F)c(F)c(F)c1F`: the inhibition entry is “inactive”.

On to `C[C@H](C(=O)N(Cc1ccc(C2CCOCC2)cc1)c1ccc(C(=O)[O-])c(O)c1)N(C)S(=O)(=O)c1c(F)c(F)c(F)c(F)c1F.[Na+]`, for which the inhibition entry is “inactive”.

`CN(CC(=O)N(Cc1ccc(C2CCCCC2)nc1)c1ccc(C(=O)O)c(O)c1)S(=O)(=O)c1c(F)c(F)c(F)c(F)c1F`: the inhibition entry is “inactive”.

As to `CN([C@H](CO)C(=O)N(Cc1ccc(C2CCCCC2)cc1)c1ccc(C(=O)NO)cc1)S(=O)(=O)c1c(F)c(F)c(F)c(F)c1F`, the inhibition result was “Active”.

With `CN(CC(=O)N(Cc1ccc(C2CCOCC2)cc1)c1ccc(C(=O)O)c(O)c1)S(=O)(=O)c1c(F)c(F)c(F)c(F)c1F`, the inhibition result is “inactive”.

Consider `CN(CC(=O)N(Cc1ccc(C2CCCCC2)cc1)c1nc(C(=O)O)co1)S(=O)(=O)c1c(F)c(F)c(F)c(F)c1F`, for which the inhibition entry was “inactive”.

`CN(CC(=O)N(Cc1ccc(C2CCCCCC2)cc1)c1ccc(C(=O)O)cc1)S(=O)(=O)c1c(F)c(F)c(F)c(F)c1F`: the inhibition entry was “inactive”.

Consider `CN(CC(=O)N(Cc1ccc(C2CCOCC2)cc1)c1ccc(C(=O)O)cc1)S(=O)(=O)c1c(F)c(F)c(F)c(F)c1F`, for which the inhibition entry was “inactive”.

Turning to `CC[C@@H](C(=O)N(Cc1ccc(C2CCCCC2)cc1)c1ccc(C(=O)O)c(O)c1)N(C)S(=O)(=O)c1c(F)c(F)c(F)c(F)c1F`, the inhibition entry is “inactive”.

Take `CN(CC(=O)N(Cc1ccc(C2CCCCC2)cc1)c1ccc(C(=O)O)nc1)S(=O)(=O)c1c(F)c(F)c(F)c(F)c1F`: the inhibition result was “inactive”.

Regarding `C[C@@H](O)[C@@H](C(=O)N(Cc1ccc(C2CCCCC2)cc1)c1ccc(C(=O)O)c(O)c1)N(C)S(=O)(=O)c1c(F)c(F)c(F)c(F)c1F`, the inhibition result was “inactive”.

On to `CN(CC(=O)N(Cc1ccc(C2CCCCC2)cc1)c1ccc(C(=O)O)c(O)c1)C(=O)c1c(F)c(F)c(F)c(F)c1F`, for which the inhibition result was “inactive”.

On to `CN(CC(=O)N(Cc1ccc(C2CCOCC2)cc1)c1ccc(C(=O)NO)c(O)c1)S(=O)(=O)c1c(F)c(F)c(F)c(F)c1F`, for which the inhibition result was “inactive”.

For `CC[C@H](C(=O)N(Cc1ccc(C2CCCCC2)cc1)c1ccc(C(=O)O)c(O)c1)N(C)S(=O)(=O)c1c(F)c(F)c(F)c(F)c1F`, the inhibition result was “Active”.

With `CN([C@H](CO)C(=O)N(Cc1ccc(C2CCCCC2)cc1)c1ccc(C(=O)O)cc1)S(=O)(=O)c1c(F)c(F)c(F)c(F)c1F`, the inhibition entry is “Active”.

In the case of `Cc1cc(N(Cc2ccc(C3CCCCC3)cc2)C(=O)CN(C)S(=O)(=O)c2c(F)c(F)c(F)c(F)c2F)ccc1C(=O)O`, the inhibition result was “inactive”.

Turning to `CC[C@H](C(=O)N(Cc1ccc(C2CCC(F)(F)CC2)cc1)c1ccc(C(=O)O)c(O)c1)N(C)S(=O)(=O)c1c(F)c(F)c(F)c(F)c1F`, the inhibition entry was “inactive”.

Take `C[C@H](C(=O)N(Cc1ccc(C2CCCCC2)cc1)c1c(F)cc(C(=O)O)cc1F)N(C)S(=O)(=O)c1c(F)c(F)c(F)c(F)c1F`: the inhibition entry was “inactive”.

With `CN([C@@H](CC(=O)O)C(=O)N(Cc1ccc(C2CCCCC2)cc1)c1ccc(C(=O)O)c(O)c1)S(=O)(=O)c1c(F)c(F)c(F)c(F)c1F`, the inhibition result is “inactive”.

Take `CN([C@H](CO)C(=O)N(Cc1ccc(C2CCCCC2)cc1)c1ccc(C(=O)O)c(O)c1)S(=O)(=O)c1c(F)c(F)c(F)c(F)c1F`: the inhibition result is “Active”.

As to `CN(CC(=O)N(Cc1ccc(C2=CCCCCC2)cc1)c1ccc(C(=O)O)cc1)S(=O)(=O)c1c(F)c(F)c(F)c(F)c1F`, the inhibition result is “inactive”.

Regarding `CN(CC(=O)N(Cc1ccc(C2CCCCC2)cc1)c1ccc(C(=O)O)[n+]([O-])c1)S(=O)(=O)c1c(F)c(F)c(F)c(F)c1F`, the inhibition entry was “inactive”.

In the case of `O=C(O)c1ccc(N(Cc2ccc(C3CCCCC3)cc2)C(=O)[C@H]2CCCN2S(=O)(=O)c2c(F)cc(F)c(F)c2F)cc1O`, the inhibition entry is “inactive”.

Take `C[C@H](C(=O)N(Cc1ccc(C2CCCCC2)cc1)c1ccc2c(c1)CNC2=O)N(C)S(=O)(=O)c1c(F)c(F)c(F)c(F)c1F`: the inhibition result is “inactive”.

Consider `CN(CC(=O)N(Cc1ccc(C2CCCCC2)cc1)c1cccc(CC(=O)O)c1)S(=O)(=O)c1c(F)c(F)c(F)c(F)c1F`, for which the inhibition result is “inactive”.

As to `CN([C@@H](CN)C(=O)N(Cc1ccc(C2CCCCC2)cc1)c1ccc(C(=O)O)c(O)c1)S(=O)(=O)c1c(F)c(F)c(F)c(F)c1F`, the inhibition entry is “inactive”.

Another test has as its target Signal transducer and activator of transcription 3 (Mus musculus, UniProt P42227). The test is described as §1. The method, boiled down: as §2
For `CN(CC(=O)N(Cc1ccc(C2CCCCC2)cc1)c1ccc(C(=O)O)c(Cl)c1)S(=O)(=O)c1c(F)c(F)c(F)c(F)c1F`, the IC50 (as a rule, the midpoint of a concentration-inhibition curve) was in the range of 8.6 to 14.4 µM.

Turning to `O=C(NO)c1ccc(N(Cc2ccc(C3CCCCC3)cc2)C(=O)[C@H]2CCCN2S(=O)(=O)c2c(F)c(F)c(F)c(F)c2F)cc1O`, the IC50 stood at 5.5 µM.

For `CN(CC(=O)N(Cc1ccc(C2CCCCC2)cc1)c1ccc(C(=O)O)c(O)c1)S(=O)(=O)c1cc(F)cc(F)c1F`, the IC50 is more than 26 µM.

As for `CN(CC(=O)N(Cc1ccc(C2CCCCC2)cc1)c1ccc(C(=O)O)c(O)c1)S(=O)(=O)c1cccnc1`, the IC50 is more than 26 µM.

`CN(CC(=O)N(Cc1ccc(C2CCCCC2)cc1)c1ccc(C(=O)O)c(O)c1)S(=O)(=O)c1ccc(F)c(F)c1F`: the IC50 was more than 26 µM.

As for `CN(CC(=O)N(Cc1ccc(C2CCCCC2)cc1)c1ccc(C(=O)O)c(O)c1)S(=O)(=O)c1cc(F)cc(F)c1`, the IC50 is more than 26 µM.

In the case of `CN(CC(=O)N(Cc1ccc(C2CCCCC2)cc1)c1ccc(C(=O)O)c(O)c1)S(=O)(=O)c1c(F)cc(F)cc1F`, the IC50 was more than 26 µM.

Consider `C[C@@H](C(=O)N(Cc1ccc(C2CCCCC2)cc1)c1ccc(C(=O)NO)c(O)c1)N(C)S(=O)(=O)c1c(F)c(F)c(F)c(F)c1F`, for which the IC50 was 6.8 µM.

For the molecule `CN(CC(=O)N(Cc1ccc(C2CCCCC2)cc1)c1ccc(C(=O)O)c(O)c1)S(=O)(=O)c1cc(C(F)(F)F)cc(C(F)(F)F)c1`, the IC50 was more than 26 µM.

Consider `CN(CC(=O)N(Cc1ccc(C2CCCCC2)cc1)c1ccc(C(=O)O)c(O)c1)S(=O)(=O)c1cc(F)ccc1F`, for which the IC50 was more than 26 µM.

Another test deals with Signal transducer and activator of transcription 3 (Homo sapiens) (UniProt P40763). In words: Inhibition of STAT3 in human MDA-MB-231 cells assessed as reduction in p-STAT3(Y705) level at 5 uM after 1 to 24 hrs by immunoblot analysis. It is filed as cell-based. (A western blot detects proteins with antibodies after separation by electrophoresis.)
Chain of Signal transducer and activator of transcription 3 (Homo sapiens) (P40763 whole entry): as the sequence (P42227 whole entry) above, with D760E counted along it
Regarding `O=C(O)c1ccc(N(Cc2ccc(C3CCCCC3)cc2)C(=O)[C@H]2CCCN2S(=O)(=O)c2c(F)c(F)c(F)c(F)c2F)c(F)c1`, the “p-STAT3(Y705) reduction (qualitative call)” value was “Active”.

For a further test the target is unchanged. The experiment in a line: Inhibition of STAT3 in human MDA-MB-468 cells assessed as reduction in p-STAT3(Y705) level at 5 uM after 1 to 24 hrs by immunoblot analysis. It is filed as cell-based.
For `O=C(O)c1ccc(N(Cc2ccc(C3CCCCC3)cc2)C(=O)[C@H]2CCCN2S(=O)(=O)c2c(F)c(F)c(F)c(F)c2F)c(F)c1`, the inhibition entry is “Active”.
